Experimental findings from ChEMBL document CHEMBL1121554, “Antimalarials. 12. Preparation of carbon isosteres of selected 4-pyridinemethanols as suppressive antimalarials” (1980) are described below.

Molecules are shown by their SMILES. Activity calls are given as the source filed them.

The subject of assay [1] is Mus musculus. As to the kind of experiment: Compound was evaluated for the antimalarial activity against Plasmodium berghei in mice (Mus musculus) at the dose 320 (mg/kg) administered subcutaneously; (C) is the number of mice (Mus musculus) surviving out of five at 60 days post-infection. In kind it is functional. Summed up:
(§1)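 P. berghei-infected mice, five per dose group; one subcutaneous dose given 72 h after infection. Read-out is the increase in mean survival time over infected controls, counted as active when the increase is at least 100%. Cures are mice alive out of five at 60 days post-infection. Testing was done at Rane Laboratories, University of Miami.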

Assay [2] concerns Mus musculus. Description: Compound was evaluated for the antimalarial activity against Plasmodium berghei in mice (Mus musculus) at the dose 40 (mg/kg) administered subcutaneously; (A) active. In kind it is functional. An outline of the steps: as §1
Assay [3] relates to Mus musculus. As to the kind of experiment: Compound was evaluated for the antimalarial activity against Plasmodium berghei in mice (Mus musculus) at the dose 640 (mg/kg) administered subcutaneously; (C) is the number of mice (Mus musculus) surviving out of five at 60 days post-infection. In kind it is functional. An outline of the steps:
as §1

Assay [4] deals with Mus musculus. Description: Compound was evaluated for the antimalarial activity against Plasmodium berghei in mice (Mus musculus) at the dose 160 (mg/kg) administered subcutaneously; (C) is the number of mice (Mus musculus) surviving out of five at 60 days post-infection. It counts as functional. An outline of the steps:
as §1

Assay [5] has as its system Mus musculus. As to the kind of experiment: Compound was evaluated for the antimalarial activity against Plasmodium berghei in mice (Mus musculus) at the dose 80 (mg/kg) administered subcutaneously; (C) is the number of mice (Mus musculus) surviving out of five at 60 days post-infection. In kind it is functional. Summed up: as §1
Assay [6] relates to Mus musculus. Description: Compound was evaluated for the antimalarial activity against Plasmodium berghei in mice (Mus musculus) at the dose 20 (mg/kg) administered subcutaneously. It counts as functional. Summed up: as §1
Assay [7] has as its system Mus musculus. Description: Compound was evaluated for the antimalarial activity against Plasmodium berghei in mice (Mus musculus) at the dose 20 (mg/kg) administered subcutaneously; (A) active. It counts as functional. An outline of the steps:
as §1

The test system of assay [8] is Mus musculus. As to the kind of experiment: Compound was evaluated for the antimalarial activity against Plasmodium berghei in mice (Mus musculus) at the dose 40 (mg/kg) administered subcutaneously; (C) is the number of mice (Mus musculus) surviving out of five at 60 days post-infection. In kind it is functional. Summed up:
as §1

For assay [9], the system named is Mus musculus. Description: Compound was evaluated for the antimalarial activity against Plasmodium berghei in mice (Mus musculus) at the dose 80 (mg/kg) administered subcutaneously; IA is defined as inactive. In kind it is functional, organism-based.
In assay [10] the test system is Mus musculus. As to the kind of experiment: Compound was evaluated for the antimalarial activity against Plasmodium berghei in mice (Mus musculus) at the dose 40 (mg/kg) administered subcutaneously. It counts as functional. An outline of the steps: as §1
In assay [11] the test system is Mus musculus. As to the kind of experiment: (§2) Compound was evaluated for the antimalarial activity against Plasmodium berghei in mice (Mus musculus) at the dose 80 (mg/kg) administered subcutaneously. In kind it is functional.
Assay [12] relates to Mus musculus. As to the kind of experiment: Compound was evaluated for the antimalarial activity against Plasmodium berghei in mice (Mus musculus) at the dose 320 (mg/kg) administered subcutaneously; (A) active. It counts as functional. Summed up:
as §1

In assay [13] the test system is Mus musculus. The assay is described as §2. In kind it is functional. Summed up: as §1
The source holds these as a separate data set.

In assay [14] the test system is Mus musculus. As to the kind of experiment: Compound was evaluated for the antimalarial activity against Plasmodium berghei in mice (Mus musculus) at the dose 160 (mg/kg) administered subcutaneously; (A) active. It counts as functional. Summed up:
as §1

The test system of assay [15] is Mus musculus. As to the kind of experiment: Compound was evaluated for the antimalarial activity against Plasmodium berghei in mice (Mus musculus) at the dose 80 (mg/kg) administered subcutaneous; (A) active. It counts as functional. An outline of the steps: as §1

As to `CCCCN(CCCC)CC(O)c1cc(-c2ccc(Cl)cc2)nc(-c2ccc(Cl)cc2)c1` (stereo unspecified), the No. of cures in assay [1] came out at 4; in [3] it was 5; in assay [4], 3; in [5], 3. Besides, the “Delta MST” value worked out at 15.7 days in assay [2] and 2.3 days in assay [6].
As for `CCCCNCC(O)c1cc(-c2ccc(Cl)cc2)nc(-c2ccc(Cl)cc2)c1` (stereo unspecified), the No. of cures in assay [1] amounted to 5; in assay [8], 1; in assay [3] it was 5; in assay [4], 3; in assay [5], 2. The “Delta MST” value in assay [7] worked out at 10.8 days.
Regarding `CCCCNCC(O)c1cc(/C=C/c2ccc(C(F)(F)F)cc2)cc(/C=C/c2ccc(C(F)(F)F)cc2)c1` (stereo unspecified), the “Delta MST” value in assay [9] is “inactive”.
Take `CCCCN(CCCC)CC(O)c1cc(/C=C/c2ccc(C(F)(F)F)cc2)nc(/C=C/c2ccc(C(F)(F)F)cc2)c1` (stereo unspecified): the figures for the “Delta MST” value in assay [10] and in assay [6] were 2.9 days and 0.2 days, respectively. In addition, the No. of cures came out at 5 in [1], 2 in assay [11], 5 in [3] and 5 in [4].
In the case of `CCCCN(CCCC)CC(O)c1cc(-c2ccc(Cl)cc2)cc(-c2ccc(Cl)cc2)c1` (stereo unspecified), the “Delta MST” value in assay [10] was found to be 0.5 days; in assay [12], 13.9 days; in [13], 4.1 days; in assay [14], 9.7 days; in assay [6], 0.3 days. Also, the No. of cures in assay [3] amounted to 5.
For `CCCCN(CCCC)CC(O)c1cc(/C=C/c2ccc(C(F)(F)F)cc2)cc(/C=C/c2ccc(C(F)(F)F)cc2)c1` (stereo unspecified), the figures for the “Delta MST” value in assay [15], in assay [10] and in assay [6] were 8.1 days, 0.5 days and 0.5 days, respectively. Further, the No. of cures in assay [1] and in assay [4] was 5 each time.
Consider `CCCCNCC(O)c1cc(/C=C/c2ccc(C(F)(F)F)cc2)nc(/C=C/c2ccc(C(F)(F)F)cc2)c1` (stereo unspecified), for which the “Delta MST” value in assay [9] is “inactive”.
Regarding `CCCCNCC(O)c1cc(-c2ccc(Cl)cc2)cc(-c2ccc(Cl)cc2)c1` (stereo unspecified), the “Delta MST” value in [10] stood at 1.3 days; in assay [6] it was 0.5 days. Moreover, the figures for the No. of cures in assay [1], in [4] and in [5] were 5, 5 and 3, respectively.
